Results gathered from unrelated publications.
Protocols differ between the studies behind these lines.
Target: Dual specificity tyrosine-phosphorylation-regulated kinase 1B (DYRK1B, Homo sapiens, UniProt Q9Y463)
Effect on: enzyme activity
Mode: inhibitor

| SMILES | assay | conditions | remaining activity |
| --- | --- | --- | --- |
| O=C(O)c1ccc2c(c1)nc(NCCc1ccccc1)c1ccncc12 | radiometric | 1 µM | 114% |
| COc1cc(Cl)c(C(=O)N[C@@H](CN[C@H]2CC[C@@H](N)CC2)Cc2ccc(C#N)cc2)cc1-c1ccc(CN[C@H](C)c2ccc(C)cc2)o1 | – | 1 µM | 101% |
| CC(C)(O)[C@H]1CC[C@H](Nc2ccc3ncc(-c4cccc(C(F)(F)F)c4)n3n2)CC1 | – | 1 µM | 15.3% |
| O=C(Nc1cnn(-c2csc(C(=O)NC3COC3)c2)c1)Nc1ccccc1Cl | – | 5 µM | 87% |
| O=C(O)c1ccc2c(c1)nc(Nc1ccc(Cl)cc1)c1ccncc12 | radiometric | 1 µM | 65% |
| O=C(Nc1cnn(-c2csc(C(=O)NC3COC3)c2)c1)Nc1c(F)cccc1Cl | – | 5 µM | 82.8% |
| Cc1cnc(NC2CCOCC2)nc1-n1cnc(C(=O)NC(CN)c2cc(F)cc(Cl)c2)c1 (centres unmarked) | radiometric | 1 µM | 80% |
| Nc1ncnc2occ(-c3ccc(NC(=O)Nc4cc(C(F)(F)F)ccc4F)cc3)c12 | – | 20 µM | 80% |
